Screens deposited in PubChem by several laboratories.
Most compounds without a hit are left out; they make up all but 1.5% or so of the library.
CendR NRP1 mod – modulators of CendR peptide binding to human neuropilin-1; O14786; FAM-RPARPAR peptide binding to NRP-1, fluorescence polarization; inhibition, % at 25 µM; 0.85% of 360,000 active;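 active = inhibition or corrected inhibition above about 18%, plus a signal ratio from 0.5 to 1.5, limit read from the data, passing the limit was not always enough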
UCH37 inh – blocks the human deubiquitinase UCH37; purified proteasome/UCH37, Ub-AMC cleavage fluorescence; inhibition, % (no concentration beside the values); 0.33% of 330,000 active; AID 588478;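 active = mean inhibition over replicate wells above about 20%, limit read from the data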;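 also: 0% = compound-free wells with enzyme and 100% = wells lacking proteasome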
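assay system = human UCH37 enzyme supplied as purified proteasome complex | amount = proteasome at 0.15 nM in the dispensed enzyme solution | schedule = 30 min compound-proteasome preincubation then 25 min substrate reaction, room temperature | measured by = fluorescence, ex 355 nm, em 460 nm | benchmarks = no-proteasome wells (full inhibition) and compound-free wells (no inhibition)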
MT1-MMP act inh – MT1-MMP (human) activation inhibition. HT1080 RFP-PRO-GFP cells, GFP/RFP ratio fluorescence, overnight; percent of plate control window, DMSO zero. GFP/RFP ratio change, % at 20 µM. 0.061% of 360,000 active. AID 651647. P50281;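 active = GFP/RFP ratio change of at least 30% with cell ATP level not reduced by more than half and red fluorescence within 50% of control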
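system = RFP-PRO-GFP reporter HT1080 cells | dosing = 20 µM single dose, 1% DMSO | timing = overnight cell settling, then overnight compound exposure, 37 °C, 5% CO2 | read-out basis = GFP/RFP fluorescence ratio | controls = DMSO and RFP-L50D-GFP cell wells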
DAGLB inhibitor – diacylglycerol lipase beta (human) inhibition; AID 504411; inhibition, % at 5.17 µM; 0.059% of 340,000 active; Q8NCG7; HEK293T DAGLB membrane lysate, EnzChek fluorogenic substrate; in the data active = inhibition above about 34%;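 also: 0% = enzyme with vehicle and 100% = wells lacking enzyme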
Fh CTSL1 inh – cathepsin L1 inhibition, PFM18AAP counter-screen | recombinant F. hepatica cathepsin L1, Z-Leu-Arg-MCA fluorescence | inhibition, % at 5.96 µM | 0.49% of 300,000 active | AID 1906;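 active = inhibition above the mean of all tested compounds plus 3 SD, set per screening campaign, cut at about 17% in these data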;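 also: 0% = plate median of test compound wells and 100% = 1 µM Z-Phe-Ala-diazomethylketone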
The depositor's hits bear a star; · = not tested or not shown.

SMILES	CendR NRP1 mod	UCH37 inh	MT1-MMP act inh	DAGLB inhibitor	Fh CTSL1 inh
CCCCn1nc2cc(C(=O)NCc3ccc(OC(F)(F)F)cc3)ccc2c1OC	27.2*	-8.3	0.2	3.1	1.9
CC(C)=CC(=O)Nc1nnc(-c2ccccc2)s1	1.3	2.6	2.2	-2.6	1.1
NC(=O)c1ccc(-n2nnnc2SCC(=O)Nc2ccccc2)cc1	10.6	2.3	0.5	0.8	-1.9
O=C(CCCn1cnc([N+](=O)[O-])n1)Nc1cccc(Cl)c1Cl	31.3*	3.7	-5.1	0.2	1.8
COC(=O)CCCC1=CC2=C(c3ccccc3)C(=O)C(C)(OC(=O)C3CCCC3)C(=O)C2=CN1CCCCO (stereo not drawn)	19.8	5.7	-0.8	0.4	14.9
CCOC(=O)C1=NOC(Cn2cc(C#N)c(=O)n(C)c2=O)C1 (stereo not drawn)	36.4*	1.0	0.1	-1.5	-1.0
C=CCN1C(=O)/C(=C/c2ccc(OCC(=O)O)cc2)SC1=Nc1nccs1	·	14.9	·	·	·
CSc1ccc(C=NN2CCN(Cc3ccc(Cl)cc3)CC2)cc1	·	4.4	·	·	·
CS(=O)(=O)N1CCN(c2ccc([N+](=O)[O-])c(N3CCOCC3)c2)CC1	28.2*	-4.5	5.2	3.9	4.7
COc1ccc(NC(=O)CN2CCN(c3c(C)cccc3C)CC2)cc1	5.6	4.9	1.1	-19.0	6.8
CCOC(=O)N1C2CCC(C2)N1C(=O)OCC	10.4	·	-3.1	-0.3	·
COc1ccc([N+](=O)[O-])cc1C=NNc1nc(N2CCCCC2)nc(N2CCCCC2)n1	·	5.1	·	·	·
CCCCN1CC[C@H]2C=CC[C@@H](C(=O)Nc3ccccc3)[C@H]2C1=O	32.3*	4.7	3.4	0.5	-5.6
NC(=S)N/N=C/c1ccc(-c2cccc([N+](=O)[O-])c2)o1	6.3	·	0.3	1.4	24.8*
CCOc1ccc(N=Nc2c(=O)[nH]n3c(C)cc(C)nc23)cc1	-44.8	24.6*	17.7	4.3	-5.2
COCCNC(=O)C(=O)Nc1cc2c3c(c1)C(C)C(=O)N3CCC2 (stereo not drawn)	13.4	2.3	4.8	1.1	17.6*
COc1ccc(-c2n[nH]c3c2CN(C(=O)c2ccc(OC)c(OC)c2)CC3)cc1	10.1	0.1	-3.3	1.8	34.0*
Cc1cn([C@H]2C[C@H](O)[C@@H](CCC(=O)NCCCn3ccnc3)O2)c(=O)[nH]c1=O	31.3*	2.0	3.8	-0.3	·
NC(=O)COc1ncn(-c2ccccc2)n1	28.6*	5.2	2.5	-0.3	2.2
CC(=NNS(=O)(=O)c1ccc(C)cc1C)c1c[nH]c2ccccc12	·	2.9	·	·	·
C#CCOCCOCCOCCNc1nc(N2CCN(C(=O)[C@H](Cc3ccc(O)cc3)n3cc(CCO)nn3)CC2)nc(N2CCN(C(=O)[C@H](Cc3ccc(O)cc3)n3cc(CCO)nn3)CC2)n1	·	1.9	·	·	2.0
CC(C)=CC(=O)Nc1nnc(C)s1	14.0	28.1*	6.0	-0.9	-1.2
COc1ccc(NC(=O)c2cc3cccc(OC)c3oc2=Nc2ccc(C(=O)O)cc2)cc1OC	-164.6	24.2*	4.1	2.1	·
N#C/C(=C/c1ccc(-c2cc(C(=O)O)cc(C(=O)O)c2)o1)c1nc2ccccc2s1	·	27.6*	·	·	6.9
COc1cc(C(=O)NC2=NCCS2)ccc1OCc1c(C)noc1C	-4.1	-1.2	-2.3	-1.4	37.2*
SMILES	CendR NRP1 mod	UCH37 inh	MT1-MMP act inh	DAGLB inhibitor	Fh CTSL1 inh
CCC(C)[C@@H](NC(=O)OC(C)(C)C)c1nnc(S(=O)(=O)Cc2cccc(C)c2)o1 (stereo partly drawn)	14.9	-0.8	6.4	0.2	·
O=C(Nc1ccc(Br)cn1)C1CCCN1S(=O)(=O)c1ccccc1 (stereo not drawn)	23.5	29.5*	0.4	1.7	2.0
C=CCOC(=O)C1=C[C@@H](c2ccc(C(F)(F)F)cc2)C[C@@H](OCCCCO)O1	-7.7	21.4*	-3.2	-2.4	9.1
O=C(CCC(=O)Nc1ccc(Br)cc1)NN=Cc1ccc(F)cc1	·	1.8	·	·	·
CCC(=NNC(=O)c1ccc(Br)cc1)c1ccc(OCCN2CCOCC2)cc1	·	2.9	·	·	·
CC(C)(C)OC(=O)NCCCC[C@H](NC(=O)c1[nH]cnc1C(=O)Nc1ccc(Cl)cc1)C(=O)OC(C)(C)C	-2.3	-1.9	-14.4	-11.5	4.6
CN(Cc1ccccc1)C(=O)c1[nH]cnc1C(=O)NCc1ccc(CNC(=O)OC(C)(C)C)cc1	30.1*	1.0	-1.1	1.6	·
COc1cc(CCC(N)c2cccc(O)c2)cc(OC)c1OC (stereo not drawn)	25.9*	-0.5	0.9	2.0	·
COC(=O)Oc1ccc(/C=N/NC(=O)CN(c2ccccc2Br)S(C)(=O)=O)cc1OC	23.4*	·	1.2	2.2	-0.6
Cc1ccc(C=Nn2nnnc2N)o1	·	9.0	·	·	·
COc1ccc2oc(=O)c(C(C)=NNC(=O)c3ccncc3)cc2c1	·	-11.6	·	·	·
CC(=O)N1CCN(C(=O)c2cccc(S(=O)(=O)N3c4ccccc4CC3C)c2)CC1 (stereo not drawn)	-17.4	-0.5	-3.2	1.2	·
COc1ccc(CN2CC[C@H]3C=CC[C@@H](C(=O)NCCc4ccccc4)[C@H]3C2=O)cc1OC	23.6*	0.5	-3.5	0.9	-0.1
O=C(Cc1ccccc1)NCC(=O)NN=Cc1cccs1	·	2.6	·	·	·
CCC(=NNC(=O)C(N)=O)c1ccccc1O	·	3.2	·	·	·
Cc1cccc(NCC(=O)NN=Cc2ccccn2)c1	·	1.1	·	·	·
C=C1CCN([C@@H](CC(C)C)C(=O)NCc2ccc(Cl)c(Cl)c2)S(=O)(=O)c2ccccc21	32.5*	2.1	-6.8	-9.4	3.8
COc1ccc(NC(=O)C2C3C=CC4(O3)C2C(=O)N(CCN2CCCCC2)C4C(=O)NC2CCCCC2)cc1 (stereo not drawn)	5.0	5.1	3.8	0.7	40.0*
COc1ccc(C=NNC(=O)C2CC2)c(OC)c1OC	·	-1.6	·	·	·
CSc1ccc(C=NNC(=O)c2cccc(Cl)c2)cc1	·	-4.5	·	·	·
Cc1noc(NS(=O)(=O)c2ccc(NC(=O)C34CC5CC(C3)CC(n3cnc(Cl)n3)(C5)C4)cc2)c1C	-2.1	1.1	1.8	4.6	-2.7
Cc1ccc(C(=O)NN=C/C=C/c2ccccc2)o1	·	21.1*	·	·	·
O=C(N/N=C/c1sc(=O)[nH]c1-[n+]1ccccc1)c1ccccc1[O-]	18.5	·	-3.9	0.6	5.9
O=C(NN=C/C=C/c1ccc2c(c1)OCO2)C(O)c1ccccc1 (stereo not drawn)	·	-30.7	·	·	·
O=C(C1=C[C@@H](c2csc3ccccc23)C[C@@H](OCCCCO)O1)N1CCN(Cc2ccc3c(c2)OCO3)CC1	10.7	4.2	-4.5	-0.8	8.4
SMILES	CendR NRP1 mod	UCH37 inh	MT1-MMP act inh	DAGLB inhibitor	Fh CTSL1 inh
Cc1nn(-c2ccccc2)c(C)c1C(=O)OCC(=O)N(C)C1CCS(=O)(=O)C1 (stereo not drawn)	9.5	0.7	4.6	-0.9	-2.5
C#CCOCCOCCOCCNc1nc(N2CCN(C(=O)[C@H]([C@@H](C)O)n3cc(CCCCN)nn3)CC2)nc(N2CCN(C(=O)[C@H](Cc3ccc(O)cc3)n3cc(CCO)nn3)CC2)n1	22.2*	-1.6	1.3	-2.4	-3.0
CCNC(=O)C1(C)CCN(Cc2ccccc2-c2ccccc2)C1 (stereo not drawn)	-7.3	·	-2.3	·	·
COc1ccccc1NC(=O)Cn1c(=O)sc2ccccc21	4.8	-5.2	4.3	-2.0	0.8
COC(=O)C1Cc2ccccc2CN1C(=O)CCl (stereo not drawn)	4.6	3.0	-0.9	0.2	47.7*
O=C(NN=Cc1cn[nH]c1-c1ccc(F)cc1)c1ccncc1	·	3.4	·	·	·
CCOC(=O)c1c(C)oc2cc(Br)c(OC(=O)N3CCOCC3)cc12	26.0*	-3.0	2.8	-7.7	-0.1
